# From ChEMBL document CHEMBL1255309, “Relationship between antimalarial activity and heme alkylation for spiro- and dispiro-1,2,4-trioxolane antimalarials” (Antimicrob Agents Chemother, 2008)
# What was measured:
# [1] = Induction of heme alkylation of Fe(II) heme assessed as adduct A472 absorbance change at completion of reaction at 10 uM in presence of 50% ACN-H2O with excess sodium dithionite under argon at 20 degC by spectrophotometry
# How it was run: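 Reduced heme made from hemin (10 μM final) in 50% ACN-water (from 0.5 mM stock in 0.1 M NaOH) with excess sodium dithionite, argon-purged sealed cell, stirred at 20°C; peroxide added to 10 μM final. Product formation followed as A472, normalized to initial 418 nm heme absorbance; taken at completion (t = 30 s). n = 3.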
# [2] = Induction of heme alkylation of Fe(II) heme assessed as loss of heme at 10 uM in presence of 50% ACN-H2O with excess sodium dithionite under argon at 20 degC by spectrophotometry
# How it was run: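 Fe(II) heme (10 μM final; hemin reduced by excess sodium dithionite) in 50% ACN-water under continuous argon, 20°C, stirred; reaction started with peroxide at 10 μM final. Soret absorbance (418 nm) read every 0.1 s, converted to heme concentration via linear calibration (ε = 1.26 × 10⁵ M⁻¹ cm⁻¹); heme loss measured at completion (t = 30 s). n = 3.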
# [3] = system: Plasmodium falciparum; experiment: Antimalarial activity against chloroquine-resistant Plasmodium falciparum K1; assay type: functional, organism-based
smiles,measurement,setting,value
C[C@@H]1CC[C@H]2[C@@H](C)C(=O)O[C@@H]3O[C@@]4(C)CC[C@@H]1[C@]32OO4,deltaA,[1],0.12
same,inhibition,[2],15%
c1ccc([C@@H]2OOC3(O2)C2CC4CC(C2)CC3C4)cc1 (stereo partly drawn),IC50,[3],1500 nM
same,deltaA,[1],0.13
same,inhibition,[2],16%
C1CC[C@]2(CC1)OO[C@]1(O2)C2CCCC1CCC2,IC50,[3],340 nM
same,deltaA,[1],0.03
same,inhibition,[2],9%
O=C1CCC2(CC1)OOC1(O2)C2CC3CC(C2)CC1C3 (stereo not drawn),IC50,[3],1.7 nM
same,deltaA,[1],0.88
same,inhibition,[2],81%
OC[C@H]1CC[C@]2(CC1)OO[C@]1(O2)C2CC3CC(C2)CC1C3,IC50,[3],2.8 nM
same,deltaA,[1],0.89
same,inhibition,[2],83%
CC(C)(N)CNC(=O)C[C@H]1CC[C@]2(CC1)OO[C@]1(O2)C2CC3CC(C2)CC1C3,deltaA,[1],0.89
same,inhibition,[2],83%
CC1(C)CC[C@]2(CC1)OO[C@]1(O2)C2CC3CC(C2)CC1C3,IC50,[3],7.9 nM
same,deltaA,[1],0.77
same,inhibition,[2],82%
O=C1C2CC3CC1CC(C2)[C@]31OO[C@@]2(CCCCC2)O1,IC50,[3],20 nM
same,deltaA,[1],0.57
same,inhibition,[2],61%
OC[C@H]1CC[C@@]2(CC1)OO[C@@]1(O2)C2CC3CC(C2)CC1C3,IC50,[3],2.6 nM
same,deltaA,[1],0.78
same,inhibition,[2],83%
C1CCC2(CC1)OOC1(O2)C2CC3CC(C2)CC1C3 (stereo not drawn),IC50,[3],3.8 nM
same,deltaA,[1],0.84
same,inhibition,[2],86%
C[C@H]1[C@H](OC(=O)CCC(=O)O)O[C@@H]2O[C@@]3(C)CC[C@H]4[C@H](C)CC[C@@H]1[C@@]24OO3 [ARTESUNATE],IC50,[3],3.2 nM
same,deltaA,[1],0.39
same,inhibition,[2],44%
CC(C)(O)[C@H]1CC[C@]2(CC1)OO[C@]1(O2)C2CC3CC(C2)CC1C3,IC50,[3],210 nM
same,deltaA,[1],0.23
same,inhibition,[2],30%
C[C@@]1(c2ccccc2)OOC2(O1)C1CC3CC(C1)CC2C3 (stereo partly drawn),IC50,[3],10 nM
same,deltaA,[1],0.63
same,inhibition,[2],67%
C1CCC2(CC1)OOC1(CCCCC1)O2,deltaA,[1],0.03
same,inhibition,[2],17%
Clc1ccc([C@H]2CC[C@]3(CC2)OO[C@]2(O3)C3CC4CC(C3)CC2C4)cc1,IC50,[3],20 nM
same,deltaA,[1],0.84
same,inhibition,[2],84%
O=C(O)[C@H]1CC[C@]2(CC1)OO[C@]1(O2)C2CC3CC(C2)CC1C3,IC50,[3],49 nM
same,deltaA,[1],0.89
same,inhibition,[2],74%
O=C(O)C[C@H]1CC[C@]2(CC1)OO[C@]1(O2)C2CC3CC(C2)CC1C3,IC50,[3],110 nM
same,deltaA,[1],0.87
same,inhibition,[2],83%
C[C@H]1[C@@H](O)O[C@@H]2O[C@@]3(C)CC[C@H]4[C@H](C)CC[C@@H]1[C@@]24OO3 [ARTENIMOL],IC50,[3],0.77 nM
same,deltaA,[1],0.22
same,inhibition,[2],28%
NC[C@H]1CC[C@]2(CC1)OOC1(O2)C2CC3CC(C2)CC1C3 (stereo partly drawn),deltaA,[1],0.87
same,inhibition,[2],83%
O=S(=O)(O)OC[C@H]1CC[C@]2(CC1)OO[C@]1(O2)C2CC3CC(C2)CC1C3,IC50,[3],250 nM
same,deltaA,[1],0.85
same,inhibition,[2],81%
c1ccc(C2(c3ccccc3)CCC3(CC2)OOC2(O3)C3CC4CC(C3)CC2C4)cc1 (stereo not drawn),deltaA,[1],0.1
same,inhibition,[2],11%
CC(C)(C)[C@H]1CC[C@]2(CC1)OO[C@]1(O2)C2CC3CC(C2)CC1C3,IC50,[3],200 nM
same,deltaA,[1],0.25
same,inhibition,[2],34%
CCC[C@H]1CC[C@]2(CC1)OO[C@]1(O2)C2CC3CC(C2)CC1C3,IC50,[3],3.6 nM
same,deltaA,[1],0.8
same,inhibition,[2],85%
CO[C@H]1O[C@@H]2O[C@@]3(C)CC[C@H]4[C@H](C)CC[C@@H]([C@H]1C)[C@@]24OO3,inhibition,[2],24%
c1ccc([C@H]2CC[C@]3(CC2)OO[C@]2(O3)C3CC4CC(C3)CC2C4)cc1,IC50,[3],6.5 nM
same,deltaA,[1],0.79
same,inhibition,[2],77%
